# Several values for one entry are separate records, joined by “and”; a condition that tells them apart may be missing. Equal entries are not always repeated.
# Test system: U2OS
# Assay: Multiplex assay against U2OS
# Format: toxicity, cell-based
# Conditions: human
# In short: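 Cells stained live at seeding with Hoechst33342, BioTracker Green Microtubule Cytoskeleton Dye, MitoTracker Red and Annexin V Alexa Fluor 680 were imaged on a CQ1 microscope at 37°C and 5% CO2 after compound addition. Their classification by CellPathfinder machine-learning gating ran from Hoechst high-intensity objects versus normal cells, to healthy, pyknosed or fragmented nuclei among normal cells, to mitotic or apoptotic among pyknosed cells. Tubulin, mitochondrial-mass and membrane-permeability phenotypes are per cents of healthy-nucleus cells.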
# [1] = 12 h, 1 µM, compound concentration 1 uM
# [2] = 12 h, 10 µM, compound concentration 10 uM
# [3] = 24 h, 1 µM, compound concentration 1 uM
# [4] = 24 h, 10 µM, compound concentration 10 uM
# [5] = 48 h, 1 µM, compound concentration 1 uM
# [6] = 48 h, 10 µM, compound concentration 10 uM
smiles,measurement,setting,value
Cc1ccc(C(C)(O)c2nc3ccccc3s2)c(C)c1 (centres undefined),Population Apoptotic (%),[1],86% and 100%
same,Population Fragmented Nuclei (%),[1],19% and 17%
same,Population Healthy Nuclei (%),[1],70% and 78%
same,Population Hoechst High Intensity Objects (%),[1],3% and 0%
same,Population Membrane Permeable-Phenotype (%),[1],4% and 9%
same,Population Mitochondria Different-Phenotype (%),[1],1% and 4%
same,Population Mitotic Cells (%),[1],13% and 0%
same,Population Normal (%),[1],96% and 99%
same,Population Pyknosed Nuclei (%),[1],9% and 3%
same,Population Tubulin-Different-Phenotype (%),[1],2% and 5%
same,Total Cell Count,[1],249 and 141
same,Population Apoptotic (%),[2],100% and 66%
same,Population Fragmented Nuclei (%),[2],25% and 18%
same,Population Healthy Nuclei (%),[2],67% and 77%
same,Population Hoechst High Intensity Objects (%),[2],2% and 4%
same,Population Membrane Permeable-Phenotype (%),[2],9% and 3%
same,Population Mitochondria Different-Phenotype (%),[2],3% and 1%
same,Population Normal (%),[2],97% and 95%
same,Population Pyknosed Nuclei (%),[2],6% and 3%
same,Population Tubulin-Different-Phenotype (%),[2],3% and 1%
same,Total Cell Count,[2],234 and 89
same,Population Apoptotic (%),[3],92% and 90%
same,Population Fragmented Nuclei (%),[3],22% and 13%
same,Population Healthy Nuclei (%),[3],69% and 80%
same,Population Hoechst High Intensity Objects (%),[3],1% and 0%
same,Population Membrane Permeable-Phenotype (%),[3],4% and 6%
same,Population Mitochondria Different-Phenotype (%),[3],0% and 3%
same,Population Mitotic Cells (%),[3],7% and 10%
same,Population Normal (%),[3],98% and 99%
same,Population Pyknosed Nuclei (%),[3],8% and 6%
same,Population Tubulin-Different-Phenotype (%),[3],3% and 4%
same,Total Cell Count,[3],327 and 159
same,Population Apoptotic (%),[4],88% and 75%
same,Population Fragmented Nuclei (%),[4],22% and 16%
same,Population Healthy Nuclei (%),[4],71% and 75%
same,Population Hoechst High Intensity Objects (%),[4],1% and 4%
same,Population Membrane Permeable-Phenotype (%),[4],5% and 3%
same,Population Mitochondria Different-Phenotype (%),[4],3% and 1%
same,Population Mitotic Cells (%),[4],11% and 25%
same,Population Normal (%),[4],98% and 95%
same,Population Pyknosed Nuclei (%),[4],6% and 7%
same,Population Tubulin-Different-Phenotype (%),[4],3%
same,Total Cell Count,[4],272 and 113
same,Population Apoptotic (%),[5],88% and 94%
same,Population Fragmented Nuclei (%),[5],16% and 15%
same,Population Healthy Nuclei (%),[5],74% and 76%
same,Population Hoechst High Intensity Objects (%),[5],2% and 3%
same,Population Membrane Permeable-Phenotype (%),[5],5% and 6%
same,Population Mitochondria Different-Phenotype (%),[5],2% and 3%
same,Population Mitotic Cells (%),[5],11% and 5%
same,Population Normal (%),[5],97% and 96%
same,Population Pyknosed Nuclei (%),[5],9% and 8%
same,Population Tubulin-Different-Phenotype (%),[5],2% and 5%
same,Total Cell Count,[5],442 and 215
same,Population Apoptotic (%),[6],96% and 85%
same,Population Fragmented Nuclei (%),[6],23% and 11%
same,Population Healthy Nuclei (%),[6],69% and 83%
same,Population Hoechst High Intensity Objects (%),[6],2% and 5%
same,Population Membrane Permeable-Phenotype (%),[6],6% and 5%
same,Population Mitochondria Different-Phenotype (%),[6],1%
same,Population Normal (%),[6],97% and 94%
same,Population Pyknosed Nuclei (%),[6],7% and 5%
same,Population Tubulin-Different-Phenotype (%),[6],4%
same,Total Cell Count,[6],365 and 147

# Reference: ChEMBL document CHEMBL5724801, “EUbOPEN Chemogenomics Library - Multiplex” (2024)
